Laboratory results taken from PMC8776895 (British journal of pharmacology, 2021).
Positions of bridges follow the written chain, without caps; N, C: chain ends. Residues, ends and D or L forms follow the SMILES beside them. No end group written: not given here.

Key:
Format in all cases: cell-based
[1] = molecular target: T1, m-CTR:m-RAMP3 (Mus musculus, UniProt Q60755+Q9WUP1); test: cAMP production, agonist concentration-response, transfected Cos7 cells; conditions: for EC50: SEM; for fold increase in potency relative to m-CTR alone: m-CTR:m-RAMP3 versus m-CTR:pcDNA
T1 sequence (Q60755 42-496 isoform Q60755-2 limits assumed): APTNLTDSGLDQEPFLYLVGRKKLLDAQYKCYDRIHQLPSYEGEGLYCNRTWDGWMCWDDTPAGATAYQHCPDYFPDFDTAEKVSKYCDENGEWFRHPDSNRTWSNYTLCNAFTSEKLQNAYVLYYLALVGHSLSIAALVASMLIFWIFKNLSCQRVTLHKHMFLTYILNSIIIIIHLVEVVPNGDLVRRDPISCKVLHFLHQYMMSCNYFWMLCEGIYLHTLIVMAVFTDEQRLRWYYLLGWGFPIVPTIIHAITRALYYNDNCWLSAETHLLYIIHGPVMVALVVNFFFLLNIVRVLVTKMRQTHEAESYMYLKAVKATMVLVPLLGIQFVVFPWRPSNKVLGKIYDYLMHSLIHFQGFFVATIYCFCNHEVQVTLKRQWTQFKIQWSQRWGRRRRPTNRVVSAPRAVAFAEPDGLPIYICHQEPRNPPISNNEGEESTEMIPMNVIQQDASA
T1 sequence (Q9WUP1 23-147): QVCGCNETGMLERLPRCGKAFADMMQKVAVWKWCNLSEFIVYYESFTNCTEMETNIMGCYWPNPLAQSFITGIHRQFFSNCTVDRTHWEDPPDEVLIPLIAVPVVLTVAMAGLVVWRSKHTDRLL

[2] = molecular target: T2, m-CLR:m-RAMP3 (Mus musculus, UniProt Q9R1W5+Q9WUP1); test: as above; conditions: SEM
[3] = molecular target: T3, m-CLR:m-RAMP2 (Mus musculus, UniProt Q9R1W5+Q9WUP0, P10T); test: as above; conditions: for EC50: SEM
[4] = molecular target: T4, m-CTR:m-RAMP1 (Mus musculus, UniProt Q60755+Q9WTJ5); test: as above; conditions: for EC50: SEM
T4 sequence (Q60755 42-496 isoform Q60755-2 limits assumed): T1 sequence (Q60755 42-496 isoform Q60755-2 limits assumed)
T4 sequence (Q9WTJ5 27-148): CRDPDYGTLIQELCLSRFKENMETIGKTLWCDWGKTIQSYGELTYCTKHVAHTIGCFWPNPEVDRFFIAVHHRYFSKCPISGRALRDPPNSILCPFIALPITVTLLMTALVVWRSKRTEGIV

[5] = molecular target: T5, m-CTR:pcDNA (m-CTR alone) (Mus musculus, UniProt Q60755); test: as above; conditions: SEM
T5 sequence (Q60755 42-496 isoform Q60755-2 limits assumed): T1 sequence (Q60755 42-496 isoform Q60755-2 limits assumed)

[6] = molecular target: m-CLR:m-RAMP1 (Mus musculus, UniProt Q9R1W5+Q9WTJ5); test: as above; conditions: for EC50: SEM
[7] = molecular target: T6, m-CTR:m-RAMP2 (Mus musculus, UniProt Q60755+Q9WUP0, P10T); test: as above; conditions: SEM
T6 sequence (Q60755 42-496 isoform Q60755-2): T1 sequence (Q60755 42-496 isoform Q60755-2 limits assumed)
T6 sequence (Q9WUP0 45-189): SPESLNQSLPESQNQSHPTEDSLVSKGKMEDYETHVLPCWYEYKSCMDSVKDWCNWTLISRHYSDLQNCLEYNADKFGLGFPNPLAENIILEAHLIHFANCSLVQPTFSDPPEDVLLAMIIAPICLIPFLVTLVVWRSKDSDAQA

[8] = molecular target: m-CLR:pcDNA (Mus musculus, UniProt Q9R1W5); test: cAMP production, agonist stimulation, Cos7 cells with m-CLR without RAMP; conditions: concentrations as high as 10 μM
Procedure, shortened: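 Mouse CLR was co-transfected 1:1 with empty pcDNA3.1(+) (no RAMP) into Cos-7 cells with polyethylenimine. Cells were seeded at 15,000–20,000/well, transfected 18–24 h later and used about 48 h after that. After 30 min in DMEM with 1 mM IBMX and 0.1% BSA, agonist peptides were applied for 15 min at 37 °C. Forskolin (100 µM final) served as positive control. cAMP was quantified by LANCE assay from a standard curve, in duplicate or triplicate.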

[9] = molecular target: T3, m-CLR:m-RAMP2; test: Antagonism of agonist-stimulated cAMP production, transfected Cos7 cells
[10] = molecular target: T2, m-CLR:m-RAMP3; test: as above; conditions: agonist m-AM, mean ± s.e.m., n = 5, SEM

Sequence of m-CLR:m-RAMP1 (Q9R1W5 23-463, one chain of several): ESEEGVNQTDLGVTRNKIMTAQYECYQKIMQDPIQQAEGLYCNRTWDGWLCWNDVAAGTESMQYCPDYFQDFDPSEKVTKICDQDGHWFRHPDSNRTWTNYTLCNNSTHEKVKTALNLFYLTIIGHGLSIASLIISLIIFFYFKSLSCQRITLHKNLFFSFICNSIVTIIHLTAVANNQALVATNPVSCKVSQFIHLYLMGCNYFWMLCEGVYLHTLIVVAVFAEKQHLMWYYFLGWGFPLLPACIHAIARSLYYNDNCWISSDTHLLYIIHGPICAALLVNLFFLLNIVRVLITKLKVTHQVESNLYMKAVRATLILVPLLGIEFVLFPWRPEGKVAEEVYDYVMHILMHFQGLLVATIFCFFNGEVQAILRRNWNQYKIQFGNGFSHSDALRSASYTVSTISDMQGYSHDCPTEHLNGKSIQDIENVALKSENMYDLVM
T2 sequence (Q9R1W5 23-463, one chain of several): as above
T3 sequence (Q9R1W5 23-463, one chain of several): as above
Sequence of m-CLR:pcDNA (Q9R1W5 23-463): as the sequence (Q9R1W5 23-463, one chain of several) above

EC50 [1] [nM]	EC50 [2] [nM]	EC50 [3] [nM]	EC50 [4] [nM]	EC50 [5] [nM]	EC50 [6] [nM]	fold less potent than m/r-αCGRP ([6]; m-CLR:m-RAMP1, cAMP pEC50)	EC50 [7] [nM]	fold increase in potency relative to m-CTR alone [1] [fold]	fold less potent than m-AM ([3]; m-CLR:m-RAMP2, cAMP pEC50)	fold increase in potency relative to m-CTR alone ([4]; m-CTR:m-RAMP1 versus m-CTR:pcDNA)	cAMP response to stimulation [8]	pA2 ([9]; agonist m-AM, m-CLR:m-RAMP2, mean ± s.e.m., n = 5, SEM)	fold more effective at m-CLR:m-RAMP2 over m-CLR:m-RAMP3 ([9]; from pA2, agonist m-AM)	pA2 [10]	Compound
1.66	0.776	3.72	3.02	12.3	0.955	approximately 14 fold	8.13								CC(C)C[C@H](NC(=O)[C@H](CCCNC(=N)N)NC(=O)[C@H](Cc1c[nH]cn1)NC(=O)[C@H](CO)NC(=O)[C@H](CC(C)C)NC(=O)[C@H](CC(N)=O)NC(=O)[C@H](CCC(N)=O)NC(=O)[C@@H](NC(=O)[C@H](CCC(N)=O)NC(=O)[C@@H]1CSSC[C@H](NC(=O)CNC(=O)[C@@H](N)C(C)C)C(=O)N[C@@H](C(C)C)C(=O)N[C@@H](CC(C)C)C(=O)NCC(=O)N[C@@H]([C@@H](C)O)C(=O)N1)C(C)C)C(=O)N[C@@H](Cc1c[nH]c2ccccc12)C(=O)N[C@@H](CCC(N)=O)C(=O)N[C@@H](CC(C)C)C(=O)N[C@H](C(=O)N[C@@H](CCCNC(=N)N)C(=O)N1CCC[C@H]1C(=O)N[C@@H](C)C(=O)NCC(=O)N[C@@H](CCCNC(=N)N)C(=O)N[C@@H](CCCNC(=N)N)C(=O)N[C@@H](CC(=O)O)C(=O)N[C@@H](CO)C(=O)N[C@@H](C)C(=O)N1CCC[C@H]1C(=O)N[C@H](C(=O)N[C@@H](CC(=O)O)C(=O)N1CCC[C@H]1C(=O)N[C@@H](CO)C(=O)N[C@@H](CO)C(=O)N1CCC[C@H]1C(=O)N[C@@H](Cc1c[nH]cn1)C(=O)N[C@@H](CO)C(=O)N[C@@H](Cc1ccc(O)cc1)C(N)=O)C(C)C)C(C)C [m-AM2_40] (H-VGCVLGTCQVQNLSHRLWQLVRPAGRRDSAPVDPSSPHSY-NH2; disulfide 3-8; N-terminus assumed)
2.14	1.32	10.5	6.92	56.2	4.47		42.7	26	~ seven	eight					PHAQLLRVGCVLGTCQVQNLSHRLWQLVRPAGRRDSAPVDPSSPHSY-NH2 (disulfide 10-15) [m-AM2_47]
3.55	0.468	1.55	27.5	37.2	6.61		19.5	11			did not respond				YRQSMNQGSRSNGCRFGTCTFQKLAHQIYQLTDKDKDGMAPRNKISPQGY-NH2 (disulfide 14-19) [m-AM]
												5.71 ± 0.03	three	5.19 ± 0.21	h-AM22-52: commonly used AM-receptor antagonist, purchased from Bachem
